Article PMC7359852 (ACS Infectious Diseases, 2020)
Where two headings read alike, the source gives them in different places.

How the values were obtained:
adult S. mansoni [1] = assay: Viability of adult S. mansoni worms in vitro, microscopic viability score; assay type: cell-based, Schistosoma mansoni; conditions: for IC50: Table 1, adult worms after 72 h; for adult (%) 0.1 μM: Table 1, 0.1 μM; for adult (%) 0.1 μM / adult (%) 1 μM: effect on adult worms after 72 h; for adult (%) 1 μM: Table 1, 1 μM
Outline: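 Adult worms were picked from the hepatic portal and mesenteric veins of mice infected 49 days earlier with 100 cercariae. They were washed in PBS pH 7.4 and held in RPMI 1640 with 5% heat-inactivated FCS and antibiotics at 37 °C, 5% CO2. Worms were exposed to test compound for 72 h, with medium plus 1% DMSO as control. Motility, viability and morphology were scored daily by microscopy at 80×. IC50 used a 3-fold dilution series starting at 1 μM and was computed from the scores.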

S. mansoni [2] = assay: In vivo study in mice harboring a chronic S. mansoni infection; conditions: single oral dose 10 mg/kg
Outline: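 Female NMRI mice (3 weeks old, ca. 20–22 g) were infected subcutaneously with about 100 S. mansoni cercariae. At day 49 post-infection (adult infection), groups of four received a single oral 10 mg/kg dose of test compound; untreated mice served as controls. Mice were euthanised with CO2 21 days after treatment. Worms were picked, sexed and counted, and worm burden reduction was calculated.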

S. mansoni NTS = conditions: read-out: IC50 against NTS; cited from earlier work
adult S. mansoni [3] = conditions: read-out: IC50 against adult S. mansoni; cited from earlier work
S. mansoni [4] = conditions: cited from earlier work
S. mansoni [5] = conditions: cited from earlier work; remark: listed apart in the source

Compound | IC50 (adult S. mansoni [1]; Schistosoma mansoni, 72 h) | adult (%) 0.1 μM (adult S. mansoni [1]) | adult (%) 1 μM (adult S. mansoni [1]) | IC50 (adult S. mansoni [1]) | other results
C[C@@H]1C[C@H](O)[C@]2(O)O[C@@H]3C[C@@]4(C=O)[C@@H](CC[C@@H]5[C@@H]4CC[C@]4(C)[C@@H](C6=CC(=O)OC6)CC[C@]54O)C[C@H]3O[C@@H]2O1 [5a, Calotropin] | 371 nM | 22.9% | 97% |  | 
C[C@@H]1C[C@@]2(NCCS2)[C@]2(O)O[C@@H]3C[C@@]4(C=O)[C@@H](CC[C@@H]5[C@@H]4CC[C@]4(C)[C@@H](C6=CC(=O)OC6)CC[C@]54O)C[C@H]3O[C@@H]2O1 [5aa, Voruscharin] |  | 31.3% | 98% | 137 nM | 
C[C@@H]1C[C@H](O)[C@]2(O)O[C@@H]3C[C@@]4(C)[C@@H](CC[C@@H]5[C@@H]4CC[C@]4(C)[C@@H](C6=CC(=O)OC6)CC[C@]54O)C[C@H]3O[C@@H]2O1 [5f, Gomphoside] |  | 24.4% | 94% | 196 nM | 
C[C@@H]1C[C@@]2(N=CCS2)[C@]2(O)O[C@@H]3C[C@@]4(C=O)[C@@H](CC[C@@H]5[C@@H]4CC[C@]4(C)[C@@H](C6=CC(=O)OC6)CC[C@]54O)C[C@H]3O[C@@H]2O1 [5z, Uscharin] | 76 nM | 51% | 100% |  | mean number of worms, MV (S. mansoni [2]): 27.7 ± 6.5; mean number of worms, females (S. mansoni [2]): 13.0 ± 4.6; mean number of worms, liver, alive (S. mansoni [2]): 0.7 ± 1.1; mean number of worms, liver, dead (S. mansoni [2]): 0 ± 0; mean number of worms, males (S. mansoni [2]): 15.3 ± 3.2; mean number of worms, total (S. mansoni [2]): 28.3 ± 7.5; total WBR (worm burden reduction) (S. mansoni [2]; chronic infection): 0%
O=C(C1CCCCC1)N1CC(=O)N2CCc3ccccc3C2C1 (centres unmarked) [praziquantel] |  |  |  |  | IC50 (S. mansoni NTS): 2200 nM; IC50 (adult S. mansoni [3]): 100 nM
CC(=O)S[C@@H]1CC2=CC(=O)CC[C@]2(C)[C@H]2CC[C@@]3(C)[C@@H](CC[C@@]34CCC(=O)O4)[C@H]12 [spironolactone] |  |  |  |  | in vitro activity against S. mansoni (S. mansoni [4]): 7.2 µM; in vivo activity (S. mansoni [5]): moderate
